Sampled rows, rich in hits. Any-hit rate of the full collection: about 2.8%.
PAFAH1B3 FP inh: PAFAH1B3 enzyme inhibitors, primary screen, biochemical, fluorescence polarization, human; hit rate 0.28% among 340,000; Platelet-activating factor acetylhydrolase IB subunit alpha1 (Homo sapiens), Q15102; inhibition, % at 3.39 µM; recombinant PAFAH1B3, FP-rhodamine probe; AID 492972, 2010;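 active = inhibition above the screen-wide average of all tested compounds plus 3 SD, cut at about 25% in these data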
Target sequence (Q15102 whole entry, looked up): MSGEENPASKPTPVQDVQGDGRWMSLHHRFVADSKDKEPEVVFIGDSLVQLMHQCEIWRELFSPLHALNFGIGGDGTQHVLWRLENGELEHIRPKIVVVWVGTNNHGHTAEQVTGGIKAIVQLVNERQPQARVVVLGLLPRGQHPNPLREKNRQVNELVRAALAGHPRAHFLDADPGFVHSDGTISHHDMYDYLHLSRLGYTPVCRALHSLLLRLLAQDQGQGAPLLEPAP
ABHD4 inh: ABHD4 inhibitors, primary screen, biochemical, fluorescence polarization, mouse. (Lyso)-N-acylphosphatidylethanolamine lipase (Mus musculus), Q8VD66. purified mABHD4, FP-Rh probe fluorescence polarization. inhibition, % at 8.92 µM. hit rate 0.54% among 370,000;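 active = inhibition exceeding the mean over every tested compound plus 3 SD, cut at about 30% in these data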
Target sequence (Q8VD66 whole entry, looked up): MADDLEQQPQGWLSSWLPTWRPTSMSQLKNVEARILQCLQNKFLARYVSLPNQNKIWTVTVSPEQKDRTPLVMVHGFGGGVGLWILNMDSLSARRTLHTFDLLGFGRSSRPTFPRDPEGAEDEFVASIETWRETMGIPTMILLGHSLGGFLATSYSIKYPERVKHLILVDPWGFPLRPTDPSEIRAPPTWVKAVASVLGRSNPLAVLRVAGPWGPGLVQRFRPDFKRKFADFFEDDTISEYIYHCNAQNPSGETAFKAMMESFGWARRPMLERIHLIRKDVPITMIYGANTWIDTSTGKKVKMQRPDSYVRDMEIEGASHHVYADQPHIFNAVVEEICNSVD
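System: mouse ABHD4 enzyme, wild type / Medium: HEPES pH 7.0, NaCl, Pluronic buffer / Reagent: FP-Rh activity-based fluorescent probe / Control set: S159A mutant high control, sample median low control / Detection: fluorescence polarization with parallel and perpendicular emission, 525/598 nm / Schedule: 45 min + 60 min at 25 °C / Compound dosing: 8.92 µM, single dose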
pPAFAH inh: pPAFAH enzyme inhibitors, primary screen, biochemical, fluorescence polarization, human. inhibition, % at 3.39 µM. recombinant pPAFAH, FP-rhodamine probe fluorescence polarization. hit rate 1.5% among 330,000. Platelet-activating factor acetylhydrolase (Homo sapiens), Q13093;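 active = inhibition above the mean inhibition across the screen plus 3 SD, cut at about 25% in these data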;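 note: inhibitors block binding of the rhodamine activity-based probe so polarization drops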
HTRA1 inhibitor: HTRA1 serine protease inhibitors, primary screen, biochemical, fluorescence polarization, HTS. AID 504803, 2011. inhibition, % at 5.96 µM. recombinant HTRA1, FP-rhodamine activity-based probe. hit rate 0.5% among 340,000. Q92743; in the data active = inhibition above about 36%
PAFAH1B2 inh: PAFAH1B2 enzyme inhibitors, primary screen, biochemical, fluorescence polarization, human. Platelet-activating factor acetylhydrolase IB subunit alpha2 (Homo sapiens), P68402. recombinant PAFAH1B2, FP-rhodamine activity probe. inhibition, % at 3.39 µM. hit rate 1.2% among 340,000;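 active = inhibition above the mean of all tested compounds plus 3 SD, cut at about 24% in these data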
PAFAH2 inh: PAFAH2 enzyme inhibitors, primary screen, biochemical, fluorescence polarization, human; Platelet-activating factor acetylhydrolase 2, cytoplasmic (Homo sapiens), Q99487; recombinant PAFAH2, FP-rhodamine activity probe; inhibition, % at 3.39 µM; hit rate 0.99% among 340,000;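 active = inhibition above the mean over all tested compounds plus 3 SD, cut at about 30% in these data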;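 note: inhibitors block probe labeling of enzyme so polarization drops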
Numbers stand for hits; – = inactive; · = no result shown; + = active, no number.

SMILES	PAFAH1B3 FP inh	ABHD4 inh	pPAFAH inh	HTRA1 inhibitor	PAFAH1B2 inh	PAFAH2 inh
CC1CN(S(=O)(=O)c2cccc(C(=O)OCC(=O)Nc3ccc4c(c3)OCO4)c2)CC(C)O1 (configuration not stated)	–	–	–	–	–	67
C[C@@H]1COc2cc(Br)ccc2S(=O)(=O)N1Cc1cn(Cc2ccc(Br)cc2)nn1	·	–	·	·	·	·
COc1ccc(NC(=O)COC(=O)Cc2ccsc2)c(OC)c1	–	–	30.1	–	–	–
COc1ccc(C(=O)Oc2c(CN3CCOCC3)cc(Cl)c3cccnc23)cc1OC	·	–	–	·	·	·
CCn1c(SCC(N)=O)nc2c(c1=O)C1(CCCC1)Cc1ccccc1-2	–	–	–	–	31.0	–
O=C(CCNS(=O)(=O)c1ccccc1)NNC(=O)COc1ccccc1F	–	–	–	–	–	–
Cc1nnc2ccc(-c3ccc(NS(=O)(=O)c4ccc(Cl)s4)cc3)nn12	–	–	26	–	–	–
CC(C)(C)[C@H]1COC(=O)[C@@H](Cc2ccc(F)cc2)C/C=C\C[C@@H](CC(=O)N[C@H](CO)Cc2ccccc2)C(=O)N1	–	–	–	–	66.2	–
O=C(O)CN1C(=O)/C(=C\c2ccccc2OCc2ccc(Cl)cc2Cl)SC1=S	–	–	34	–	–	–
COc1ccc(CSCCc2n[nH]c(=S)n2-c2ccccc2)cc1C	–	–	–	–	–	–
OC(c1ccccc1)(c1ccccc1)C1CCN(CCCNc2cccc(Br)c2)CC1	·	–	·	·	·	·
CCCOc1ccc(C(=O)ON=C2CCN(C)CC2)cc1	–	–	26	–	–	78
CC(NCc1ccco1)C(=O)N1CCN(c2cccc(C(F)(F)F)c2)CC1 (configuration not stated)	·	–	·	·	·	·
C/C=C/c1ccc(OCCOc2cc(C=O)ccc2OC)c(OC)c1	–	–	27.7	–	–	–
CC1(C)C(=O)Nc2ccccc2N1C(=O)COC(=O)Cc1ccc(Cl)c(Cl)c1	–	–	–	–	28	–
COc1ccc(CCn2c(-c3ccc(C(C)(C)C)cc3)n[nH]c2=S)cc1OC	–	–	–	–	24.7	–
O=C(C[C@@H]1C/C=C\C[C@@H](Cc2ccc(F)cc2)C(=O)OC[C@@H](Cc2c[nH]c3ccccc23)NC1=O)NCCO	–	–	25.3	–	–	–
CCN(CC)c1ccc2cc(C(N)=O)c(=N)oc2c1	·	–	–	·	·	·
COc1ccccc1NS(=O)(=O)c1cccc(C(=O)NCC(c2ccccc2OC)N2CCCC2)c1 (configuration not stated)	–	–	–	–	–	–
CN(C(=O)COC(=O)c1cnc(Cl)c(Cl)c1)C1CCCCC1	–	–	–	–	–	–
COC(=O)[C@]12C[C@H](CC(=O)NCCCCc3ccccc3)C(=O)N(CCC3=CCCCC3)C1=C[C@H](C(C)C)O[C@@H]2C1CC1	·	–	·	·	·	·
CCCCCCc1cc2cc(S(=O)(=O)c3ccc(F)c(Cl)c3)c(=O)oc2cc1O	–	–	33.0	–	–	–
O=C(O)c1sccc1SCc1ccc(Cl)cc1Cl	–	–	–	–	30	–
COc1cc(/C=N/N2CCCCC2)cc([N+](=O)[O-])c1O	–	–	28.5	–	–	–
CC(=O)c1ccc(NC(=O)C2CCCN(S(=O)(=O)c3cccc4nonc34)C2)cc1 (configuration not stated)	–	·	–	–	29.5	–
SMILES	PAFAH1B3 FP inh	ABHD4 inh	pPAFAH inh	HTRA1 inhibitor	PAFAH1B2 inh	PAFAH2 inh
CC1(C)CC2CC(C)(CN2S(=O)(=O)c2cccc(C(N)=O)c2)C1 (configuration not stated)	–	–	–	–	29	–
CCC(NC(=O)c1ccc2c(ccn2Cc2cccc(-c3ccccc3C(=O)O)c2)c1)c1ccccc1 (configuration not stated)	·	–	·	·	·	·
CCN1CCC(O)(/C=C/c2ccc(C(C)C)cc2)C(C(=O)/C=C/c2ccc(C(C)C)cc2)C1 (configuration not stated)	–	34	·	–	–	–
O=C(CSc1nnc(-c2ccccc2)n1Cc1ccco1)Nc1ccc(Oc2ccccc2)cc1	·	–	·	·	·	·
Cc1ccc(N=C2NC(=O)CS2)cc1	–	–	–	–	–	–
CC1CCCCC1NC(=O)COC(=O)c1ccc2ccccc2n1 (configuration not stated)	–	–	27	–	–	–
Cc1csc(NC(=O)c2c(-c3c(Cl)cccc3Cl)noc2C)n1	–	–	–	–	–	–
COc1ccc(Nc2nc(-c3sc(C)nc3C)cs2)c(OC)c1	–	–	26.6	–	–	–
C=CCC12C=C(OC)C(=O)C(C1=O)C(c1ccc(OC)cc1)C2C (configuration not stated)	·	–	·	·	·	·
O=C(COC(=O)CCNS(=O)(=O)c1ccccc1F)Nc1nnc(-c2ccccc2)o1	–	–	33	–	–	–
Cc1nc2ccccn2c1C(=O)/C=C/c1ccc(F)cc1	–	–	–	–	–	–
COc1cccc(-c2cc(C(C)=O)c3n(c2=O)CCC3)c1OC	·	–	·	·	·	·
COc1ccc(S(=O)(=O)Nc2cccc(F)c2)cc1C	–	–	26.5	–	–	–
CCCCCc1ccc(OCCC[n+]2ccccc2)c(CCCCC)c1	–	–	–	–	–	–
O=C(CCSCCC(=O)NN=Cc1ccccc1O)NN=Cc1ccccc1O	–	–	·	–	–	–
CN(C)c1ccc(/C=C2\SC(N3CCCCC3)=NC2=O)cc1	–	–	28	–	–	–
CCOC(=O)c1cc(C)n(Cc2ccccc2)c1C	–	–	–	–	–	–
COc1ccc(Cl)cc1NC(=O)CN(C)C(=O)CCSc1ccc(C)cc1	–	–	–	–	26	–
COc1cc(C(=O)NC2CCCCN(C(C)C)C2=O)cc(OC)c1OC (configuration not stated)	·	–	·	·	·	·
CC1CCCCC1NS(=O)(=O)c1ccc(S(=O)(=O)N2CCCC2)cc1 (configuration not stated)	–	–	25.8	–	–	–
Cc1ccc(S(=O)(=O)NCCc2ccc(S(N)(=O)=O)cc2)cc1	–	–	–	–	–	–
